# CHO parental Ca = signal in parental CHO cells, OX1R antagonist counter-screen | parental CHO-K1, ATP-induced calcium, Fluo-8 fluorescence | inhibition, % at 5.6 µM | hit rate 0.63% among 330,000 | AID 463079;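 active means inhibition above that plate's mean sample inhibition plus 3 SD, cut at about 26% in these data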;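 further: 0% = ATP-challenged DMSO wells and 100% = DMSO wells without ATP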
#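 test system = CHO parental line | reagent = ATP stimulus | measured by = intracellular calcium via Fluo-8 no-wash fluorescent dye | control set = ATP and no-ATP DMSO wells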
# OX1R antag-1 = blocks the human orexin 1 receptor | O43613 | CHO/OX1R cells, Fluo-8 calcium fluorescence, orexin A | inhibition, % at 5 µM | hit rate 0.43% among 330,000 | AID 434989;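 active means inhibition above its plate's threshold, mean inhibition of all tested compounds on the plate plus 3 SD, cut at about 37% in these data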;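 further: 0% = orexin A challenge wells and 100% = SB-334867-A antagonist wells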
# Target sequence (O43613 whole entry, looked up): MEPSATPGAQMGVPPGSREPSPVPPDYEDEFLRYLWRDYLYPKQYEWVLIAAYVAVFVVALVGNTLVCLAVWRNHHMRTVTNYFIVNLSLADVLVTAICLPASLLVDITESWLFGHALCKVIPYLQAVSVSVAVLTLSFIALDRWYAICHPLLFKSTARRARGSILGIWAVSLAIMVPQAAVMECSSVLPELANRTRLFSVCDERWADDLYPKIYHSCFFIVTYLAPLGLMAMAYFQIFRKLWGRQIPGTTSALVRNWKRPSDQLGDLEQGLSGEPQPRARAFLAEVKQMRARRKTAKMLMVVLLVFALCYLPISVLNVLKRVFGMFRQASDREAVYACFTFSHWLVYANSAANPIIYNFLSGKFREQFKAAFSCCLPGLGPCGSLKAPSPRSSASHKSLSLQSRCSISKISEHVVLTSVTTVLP
# OX1R antag-2 = blocks the human orexin 1 receptor; AID 485270; O43613; hit rate 1.8% among 330,000; OX1R-expressing cells, FRET antagonist read-out; inhibition, % at 6.6 µM; in the data active means inhibition mostly above about 38%, no sharp cut-off; inactive means mostly below about 40%;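 further: 0% = agonist challenge alone and 100% = reference antagonist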
# GPR7 antagonist = human neuropeptides B/W receptor 1 antagonism; P48145; GPR7-expressing cells, fluorescence antagonist assay; inhibition, % at 4.4 µM; hit rate 1.1% among 290,000; AID 1861; in the data active means inhibition above about 16%, passing the limit was not always enough;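 further: cells stimulated with the agonist NPW; 0% = agonist with vehicle and 100% = vehicle without agonist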
# GalR3 antagonist = blocks the human galanin receptor 3; hit rate 0.44% among 360,000; inhibition, % at 3 µM; O60755; HEK293 GalR3-CNG cAMP membrane potential fluorescence; galR3 body fused to GalR1 C-terminus; AID 651719;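 active means inhibition above the screen-wide average plus 3 SD, cut at about 13% in these data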;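 further: forskolin and galanin both at EC90 stimulate the cells; cAMP rise reported by CNG channel membrane potential dye signal; 0% = forskolin plus galanin with DMSO and 100% = forskolin alone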
# GPR7 antag cf = human GPR7 antagonism, confirmation assay | shares compounds with GPR7 antagonist | GPR7-expressing cells, calcium fluorescence antagonist mode | inhibition, % at 4.4 µM | hit rate 52% among 2,400; in the data active means inhibition above about 24%;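 further: stimulated with the GPR7 agonist NPW; 0% = agonist plus vehicle and 100% = vehicle alone without agonist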
# MCHR1 antagonist = counter-screen for GPR7 antagonists: antagonists of human MCHR1 | shares compounds with GPR7 antagonist | MCHR1-expressing cells, fluorescence antagonist assay | inhibition, % at 4.4 µM | hit rate 62% among 2,400; in the data active means inhibition above about 22%;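 further: 0% = vehicle with agonist and 100% = vehicle without agonist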
# Active calls of the source: *; / = not tested or not shown. Only some compounds are listed: those with a hit (about 3.1% of all), similar ones and a draw of the others.
SMILES,CHO parental Ca,OX1R antag-1,OX1R antag-2,GPR7 antagonist,GalR3 antagonist,GPR7 antag cf,MCHR1 antagonist
c1ccc(COc2ccc(-c3sc(Nc4ccccc4)n[n+]3-c3ccccc3)cc2)cc1,0,-6,26,9,/,/,/
COc1cc(NC(=O)[C@@H]2CCCN2S(=O)(=O)c2cccc3cccnc23)cc(OC)c1OC,-17,-29,28,/,-6,/,/
FC(F)Oc1ccc(C2N=C(c3ccccc3)NO2)cc1 (centres undefined),3,11,-4,6,-8,/,/
FC(F)Sc1ccc(NC(=S)NCC2CCCCC2)cc1,22,2,32,34*,-7,58*,75*
Cc1cccc(OCC(O)Cn2c(=N)n(Cc3ccccc3)c3ccccc32)c1 (centres undefined),19,18,-8,31*,-1,36*,69*
CC(C)NC(=O)N(C)C[C@@H]1Oc2c(NC(=O)C3CCOCC3)cccc2C(=O)N([C@@H](C)CO)C[C@H]1C,-4,-4,5,/,-5,/,/
CC1=Nc2ccccc2/C1=C\c1nc(-c2ccccc2)oc1O,14,19,26,-2,-5,/,/
CCOC(=O)c1ccc(NC(=S)Nc2ccccc2N)cc1,-12,-14,10,/,/,/,/
COc1ccc(C(=O)N(C)Cc2ccc(C)o2)cc1OC1CCN(C(C)=O)CC1,-7,-16,5,23*,-4,1,36*
COc1ccc(N=C2NN=C(c3ccc4c(c3)OCCO4)CS2)cc1,-5,-7,21,23*,-2,20,17
Cn1c(=O)c([N+](=O)[O-])c(Cl)c2ccccc21,/,/,/,26*,10,51*,76*
CC(Sc1nc2ccccc2[nH]1)C(=O)Nc1ccccc1F (centres undefined),-10,-5,22,-5,-6,/,/
COc1ccc(-c2cnc3c(c2)C(=O)N([C@H](C)CO)C[C@@H](C)[C@@H](CN(C)C(=O)NC2CCCC2)O3)cc1,/,/,/,/,-5,/,/
CC(=O)Nc1ccc(S(=O)(=O)Nc2ccccc2N2CCOCC2)cc1,5,9,12,/,-5,/,/
Cc1ccc(SC(c2ccc(C)cc2)C(Cn2cncn2)C(=O)c2ccccc2)cc1 (centres undefined),-29,-35,18,26*,-1,3,3
COc1ccccc1-c1noc(CCC(=O)Nc2cc(C(F)(F)F)ccc2Cl)n1,13,6,24,23*,-6,15,32*
Cn1nc(C(F)(F)F)c(-c2ccc(F)cc2)c1NC(=O)c1ccco1,-6,-13,3,-3,-3,/,/
CCC(C)NCCOc1ccc(C(C)(C)c2ccccc2)cc1 (centres undefined),3,-6,-7,22*,7,27*,30*
CC(NC(=O)c1ccc(N(C)C)cc1)C1CC2CCC1C2 (centres undefined),/,/,/,0,-2,/,/
COc1cccc(/C=C/C(=O)OCC(=O)Nc2cccc(S(=O)(=O)N3CCOCC3)c2)c1OC,-16,-26,10,-5,-6,/,/
c1ccc2c(c1)OC(CCCN1CCCCC1)c1ccccc1S2 (centres undefined),-6,15,9,25*,-13,33*,54*
FC(F)Sc1ccc(NC(=S)NCc2ccccc2)cc1,11,-7,26,46*,-7,37*,51*
COc1ccc(CCNc2nc(-c3ccc(F)cc3)c(CC(=O)O)s2)cc1OC,-20,-13,20,-13,-10,/,/
CC(C)N(C(C)C)S(=O)(=O)c1ccc(N2CCc3ccccc3C2)nc1,-25,-8,22,21*,-9,16,63*
CCc1ccc(OCc2nnc(NC(=O)c3cccs3)s2)cc1,-5,2,9,25*,1,-3,-2
CCCc1nn2c(=O)cc(CSCC(=O)Nc3ccc(F)cc3)nc2s1,-13,-4,9,1,-8,/,/
Cc1cc(N/C=C(\C#N)S(=O)(=O)c2ccc(Cl)cc2)nc(C)n1,-14,-7,6,-8,-6,/,/
CCOc1ccccc1-n1c(C)nc2cc(C(=O)O)ccc21,0,6,22,28*,-2,-28,2
CCn1c(SCC(=O)N2c3ccccc3CCc3ccccc32)nnc1-c1ccc(OC)cc1,-11,-21,13,-9,/,/,/

# Bioassay records: PubChem BioAssay, The Scripps Research Institute Molecular Screening Center
